Molecular target: Phosphodiesterase 7 (Homo sapiens, UniProt Q13946+Q9NP56)
Assay: Inhibition of PDE7 catalytic domain (unknown origin) using [3H]-cAMP as substrate after 1 hr by scintillation proximity assay
Format: protein assay
Procedure, shortened: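 Test compounds were dissolved in DMSO (10 mM stock) and run as a dilution series. It was stirred 1 h at room temperature, stopped with PDE SPA beads, settled 20 min and counted. Assays were run in triplicate, and IC50 was calculated.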

| IC50 | SMILES |
| --- | --- |
| 11 µM | Cc1nc(SCc2ccc(-c3ccccc3-c3nn[nH]n3)cc2)c2ccccc2n1 |
| 44 µM | CC(C)c1nc(SCc2ccc(-c3ccccc3C(=O)O)cc2)c2ccccc2n1 |
| 0.85 µM | CC(C)c1nc(SCc2ccc(-c3cccc(C(=O)O)c3)cc2)c2ccccc2n1 |
| 0.93 µM | CC(C)c1nc(SCc2ccc(-c3ccc(C(=O)O)cc3)cc2)c2ccccc2n1 |
| 12 µM | Clc1ccc(-c2nc(SCc3ccc(-c4ccccc4-c4nnn[nH]4)cc3)c3ccccc3n2)cc1 |
| > 100 µM | Brc1cc(Br)c2c(SCc3ccc(-c4cccc(-c5nnn[nH]5)c4)cc3)nc(CCc3ccccc3)nc2c1 |
| 3.6 µM | COc1cc2c(SCc3ccc(-c4ccccc4-c4nnn[nH]4)cc3)nc(CCc3ccccc3)nc2c(OC)c1OC |
| > 100 µM | N#Cc1ccccc1-c1ccc(CSc2ncnc3ccccc23)cc1 |
| > 100 µM | Cc1nc(SCc2ccc(-c3ccccc3C#N)cc2)c2ccccc2n1 |
| > 100 µM | N#Cc1ccccc1-c1ccc(CSc2nc(C(Cl)(Cl)Cl)nc3ccccc23)cc1 |
| > 100 µM | CC(C)c1nc(SCc2ccc(-c3ccccc3C#N)cc2)c2ccccc2n1 |
| ND(Insoluble) | N#Cc1ccccc1-c1ccc(CSc2nc(SCc3ccccc3)nc3ccccc23)cc1 |
| > 100 µM | N#Cc1ccccc1-c1ccc(CSc2nc(SCc3ccc(F)cc3)nc3ccccc23)cc1 |
| > 100 µM | N#Cc1ccccc1-c1ccc(CSc2nc(SCc3ccc([N+](=O)[O-])cc3)nc3ccccc23)cc1 |
| > 100 µM | COC(=O)c1ccccc1-c1ccc(CSc2nc(C(C)C)nc3ccccc23)cc1 |
| > 100 µM | COC(=O)c1cccc(-c2ccc(CSc3nc(C(C)C)nc4ccccc34)cc2)c1 |
| 33 µM | COC(=O)c1ccc(-c2ccc(CSc3nc(C(C)C)nc4ccccc34)cc2)cc1 |
| 7.1 µM | c1ccc(CSc2nc(SCc3ccc(-c4ccccc4-c4nnn[nH]4)cc3)c3ccccc3n2)cc1 |
| 6.8 µM | Fc1ccc(CSc2nc(SCc3ccc(-c4ccccc4-c4nnn[nH]4)cc3)c3ccccc3n2)cc1 |
| 4.9 µM | O=[N+]([O-])c1ccc(CSc2nc(SCc3ccc(-c4ccccc4-c4nnn[nH]4)cc3)c3ccccc3n2)cc1 |
| 3.3 µM | COc1cccc(CSc2nc(SCc3ccc(-c4ccccc4-c4nnn[nH]4)cc3)c3ccccc3n2)c1 |
| ND(Insoluble) | c1ccc(-c2nnn[nH]2)c(-c2ccc(CSc3nc(SCc4ccc(-c5ccccc5-c5nnn[nH]5)cc4)c4ccccc4n3)cc2)c1 |
| 8.2 µM | c1cc(-c2ccc(CSc3ncnc4ccccc34)cc2)cc(-c2nnn[nH]2)c1 |
| 7.2 µM | c1ccc2c(SCc3ccc(-c4ccc(-c5nnn[nH]5)cc4)cc3)ncnc2c1 |
| 2.5 µM | Cc1nc(SCc2ccc(-c3cccc(-c4nnn[nH]4)c3)cc2)c2ccccc2n1 |
| 8 µM | Cc1nc(SCc2ccc(-c3ccc(-c4nnn[nH]4)cc3)cc2)c2ccccc2n1 |
| 2.6 µM | ClC(Cl)(Cl)c1nc(SCc2ccc(-c3ccccc3-c3nnn[nH]3)cc2)c2ccccc2n1 |
| 0.89 µM | CC(C)c1nc(SCc2ccc(-c3cccc(-c4nnn[nH]4)c3)cc2)c2ccccc2n1 |
| 0.77 µM | CC(C)c1nc(SCc2ccc(-c3ccccc3-c3nn[nH]n3)cc2)c2ccccc2n1 |

From ChEMBL document CHEMBL2346541, “Synthesis and evaluation of quinazoline derivatives as phosphodiesterase 7 inhibitors” (Bioorg Med Chem, 2013)
